≈ marks a conversion by molar mass, not a printed value.
Experiments:
Format in all cases: functional
Vero [1] = test: Evaluation for antiviral activity against forest virus in Vero cell cultures (Concentration required to reduce virus-induced cytopathogenicity by 50%); conditions: Chlorocebus sabaeus
How it was run: (§1)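 Vero cultures were infected with parainfluenza-3, reovirus-1, Sindbis, Coxsackie B4 or Semliki forest virus. Values are concentrations giving 50% reduction of virus-induced cytopathogenicity, or a microscopically detectable alteration of normal cell morphology for cytotoxicity. Each is the average of two separate experiments.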

HeLa [2] = test: Evaluation for antiviral activity against polio virus-1 in HeLa cell cultures (Concentration required to reduce virus-induced cytopathogenicity by 50%); conditions: Homo sapiens
How it was run: (§2)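 HeLa cultures were infected with respiratory syncytial, vesicular stomatitis, Coxsackie B4 or polio-1 virus. The antiviral end-point is 50% reduction of virus-induced cytopathogenicity. Cytotoxicity is the minimum concentration producing microscopically detectable alteration of normal cell morphology.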

[3] = Evaluation for antiviral activity against herpes simplex virus-2(G) in primary rabbit kidney cell cultures(PRK) (Concentration required to reduce virus-induced cytopathogenicity by 50%); conditions: Oryctolagus cuniculus
[4] = Evaluation for antiviral activity against vesicular stomatitis virus in primary rabbit kidney cell cultures(PRK) (Concentration required to reduce virus-induced cytopathogenicity by 50%); conditions: Oryctolagus cuniculus
HeLa [5] = test: Evaluation for antiviral activity against vesicular stomatitis virus in HeLa cell cultures (Concentration required to reduce virus-induced cytopathogenicity by 50%); conditions: Homo sapiens; how it was run: as §2
[6] = Evaluated for antiviral activity against herpes simplex virus-1(KOS) in primary rabbit kidney cell cultures(PRK) (Concentration required to reduce virus-induced cytopathogenicity by 50%); conditions: Oryctolagus cuniculus
Vero [7] = test: Evaluation for antiviral activity against Sindbis virus in Vero cell cultures (Concentration required to reduce virus-induced cytopathogenicity by 50%); conditions: Chlorocebus sabaeus; how it was run: as §1
Vero [8] = test: Evaluation for antiviral activity against Coxsackie virus B4 in Vero cell cultures (Concentration required to reduce virus-induced cytopathogenicity by 50%); conditions: Chlorocebus sabaeus; how it was run: as §1
[9] = Evaluation for antiviral activity against vaccinia virus in primary rabbit kidney cell cultures(PRK) (Concentration required to reduce virus-induced cytopathogenicity by 50%); conditions: Oryctolagus cuniculus
HeLa [10] = test: Evaluation in HeLa cell cultures for cytotoxicity that is to cause microscopically detectable alteration of normal cell morphology; conditions: Homo sapiens; how it was run: as §2
HeLa [11] = test: Evaluation for antiviral activity against Coxsackie virus B4 in HeLa cell cultures (Concentration required to reduce virus-induced cytopathogenicity by 50%); conditions: Homo sapiens; how it was run: as §2
[12] = Evaluation in PRK cell cultures for cytotoxicity that is to cause microscopically detectable alteration of normal cell morphology; conditions: Oryctolagus cuniculus
Vero [13] = test: Evaluation for antiviral activity against reo virus-1 in Vero cell cultures (Concentration required to reduce virus-induced cytopathogenicity by 50%); conditions: Chlorocebus sabaeus; how it was run: as §1
Vero [14] = test: Evaluation for antiviral activity against parainfluenza-3 virus in Vero cell cultures (Concentration required to reduce virus-induced cytopathogenicity by 50%); conditions: Chlorocebus sabaeus; how it was run: as §1
Vero [15] = test: Evaluation in Vero cell cultures for cytotoxicity that is to cause microscopically detectable alteration of normal cell morphology; conditions: Chlorocebus sabaeus; how it was run: as §1
MDCK = test: Compound was evaluated in MDCK cell cultures for cytotoxicity that is to cause microscopically detectable alteration of normal cell morphology; conditions: Canis lupus familiaris
How it was run: (§3)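 Influenza A and B virus replication in MDCK cultures. Antiviral value is the concentration giving 50% reduction of virus-induced cytopathogenicity. Cytotoxicity is the concentration causing a microscopically detectable change in normal cell morphology.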

Influenza B virus = test: Concentration required to reduce influenza virus B (singapore) induced cytopathogenicity by 50%; how it was run: as §3
Influenza A virus = test: Concentration required to reduce influenza virus A (ishikawa) induced cytopathogenicity by 50%; how it was run: as §3
[16] = Evaluation for antiviral activity against herpes simplex virus-1(TK-) (B2006) in primary rabbit kidney cell cultures(PRK) (Concentration required to reduce virus-induced cytopathogenicity by 50%); conditions: Oryctolagus cuniculus
HeLa [17] = test: Compound was evaluated for antiviral activity against respiratory syncitial virus (long) in HeLa cell cultures (Concentration required to reduce virus-induced cytopathogenicity by 50%); conditions: Homo sapiens; how it was run: as §2
MT4 = test: Inhibitory effect on the proliferation of human T-lymphocyte (MT-4); conditions: read-out: ID50 (the source's name)
How it was run: (§4)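 Proliferation assay in murine leukemia L1210, human T-lymphoblast Molt-4F and human T-lymphocyte MT-4 cells. ID50 is the dose inhibiting tumor cell proliferation by 50%, expressed in μg/mL.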

[18] = Evaluation for antiviral activity against herpes simplex virus-2(Lyons) in primary rabbit kidney cell cultures(PRK) (Concentration required to reduce virus-induced cytopathogenicity by 50%); conditions: Oryctolagus cuniculus
[19] = Evaluation for antiviral activity against herpes simplex virus-2(196) in primary rabbit kidney cell cultures(PRK) (Concentration required to reduce virus-induced cytopathogenicity by 50%); conditions: Oryctolagus cuniculus
MOLT-4F = test: Inhibitory effect on the proliferation of human T-lymphoblast cells (Molt-4F); conditions: read-out: ID50 (the source's name); how it was run: as §4
L1210 = test: Inhibitory effect on the proliferation of murine leukemia cells (L1210); conditions: Mus musculus, read-out: ID50 (the source's name); how it was run: as §4
[20] = Evaluation for antiviral activity against herpes simplex virus-1 (McIntyre) in primary rabbit kidney cell cultures(PRK) (Concentration required to reduce virus-induced cytopathogenicity by 50%); conditions: Oryctolagus cuniculus
[21] = Evaluation for antiviral activity against herpes simplex virus-1(F) in primary rabbit kidney cell cultures(PRK) (Concentration required to reduce virus-induced cytopathogenicity by 50%); conditions: Oryctolagus cuniculus

| Structure (SMILES) | MIC (Vero [1]) [µg/mL] | MIC (HeLa [2]) [µg/mL] | MIC [3] [µg/mL] | MIC [4] [µg/mL] | MIC (HeLa [5]) [µg/mL] | MIC [6] [µg/mL] | MIC (Vero [7]) [µg/mL] | MIC (Vero [8]) [µg/mL] | MIC [9] [µg/mL] | MCC (HeLa [10]) [µg/mL] | MIC (HeLa [11]) [µg/mL] | MCC [12] [µg/mL] | MIC (Vero [13]) [µg/mL] | MIC (Vero [14]) [µg/mL] | MCC (Vero [15]) [µg/mL] | MCC (MDCK) [µg/mL] | MIC [16] [µg/mL] | MIC [18] [µg/mL] | MIC [19] [µg/mL] | MIC [20] [µg/mL] | also measured |
| --- | --- | --- | --- | --- | --- | --- | --- | --- | --- | --- | --- | --- | --- | --- | --- | --- | --- | --- | --- | --- | --- |
| C[C@@H]1CSCON2CCc3c([nH]c4ccccc34)[C@H]12 | > 40 | > 40 | > 100 | > 100 | > 40 | > 100 | 20 (≈ 72.9 µM) | 20 (≈ 72.9 µM) | > 100 | 40 | > 40 | > 100 | > 40 | > 40 | > 100 |  |  |  |  |  |  |
| O[C@@H]1CSCON2CCc3c([nH]c4ccccc34)[C@@H]12 | > 40 | > 100 | > 100 | > 100 | > 100 | > 100 | 20 (≈ 72.4 µM) | > 40 | > 100 | 100 | > 40 | > 100 | > 40 | > 40 | > 100 | 3 |  |  |  |  | MIC (Influenza B virus): > 1.6 µg/mL; MIC (Influenza A virus): > 1.6 µg/mL |
| c1ccc2c3c([nH]c2c1)C1CCSCON1CC3 (stereo unspecified) | > 10 | > 10 | > 100 | > 100 | > 10 |  | > 10 | > 10 | > 100 | > 40 | > 10 | > 200 | > 10 | > 10 | > 40 | 80 | > 100 | > 100 | > 100 | > 100 | MIC (HeLa [17]): > 8 µg/mL; IC50 (MT4): 96 µg/mL (≈ 369 µM); IC50 (MOLT-4F): 18.3 µg/mL (≈ 70.3 µM); IC50 (L1210): 24.9 µg/mL (≈ 95.6 µM); MIC (Influenza B virus): > 40 µg/mL; MIC (Influenza A virus): > 40 µg/mL |
| Nc1nccc2c1ncn2[C@@H]1C[C@H](CO)[C@@H](O)[C@H]1O [3-DEAZAARISTEROMYCIN A] | > 400 | > 400 | > 200 | 2 (≈ 7.57 µM) | 2 (≈ 7.57 µM) | > 200 | 20 (≈ 75.7 µM) | 20 (≈ 75.7 µM) | 0.7 (≈ 2.65 µM) | > 400 | > 400 | > 400 | 2 (≈ 7.57 µM) | 2 (≈ 7.57 µM) | > 400 |  | 150 (≈ 568 µM) | > 200 | > 200 | > 200 | MIC [21]: > 200 µg/mL |
| O=c1[nH]c(=O)n([C@H]2C[C@H](O)[C@@H](CO)O2)cc1/C=C/Br [BRIVUDINE] | > 400 | > 400 | 7 (≈ 21 µM) | > 200 | > 400 |  | > 400 | > 400 | 7 (≈ 21 µM) | > 400 | > 400 | > 400 | > 400 | > 400 | > 400 |  | 150 (≈ 450 µM) | 70 (≈ 210 µM) | 70 (≈ 210 µM) | 0.02 (≈ 0.06 µM) | MIC [21]: 0.02 µg/mL (≈ 0.06 µM) |
| NC(=O)c1ncn([C@@H]2O[C@H](CO)[C@@H](O)[C@H]2O)n1 [RIBAVIRIN] | 40 (≈ 164 µM) | 70 (≈ 287 µM) | > 200 | > 400 | 20 (≈ 81.9 µM) | > 200 | 40 (≈ 164 µM) | 70 (≈ 287 µM) | 20 (≈ 81.9 µM) | > 400 | 70 (≈ 287 µM) | > 400 | 70 (≈ 287 µM) | 20 (≈ 81.9 µM) | > 400 | > 200 | > 200 | > 200 | > 200 | > 200 | MIC (HeLa [17]): 3 µg/mL (≈ 12.3 µM); MIC [21]: > 200 µg/mL; MIC (Influenza B virus): 15 µg/mL (≈ 61.4 µM); MIC (Influenza A virus): 15 µg/mL (≈ 61.4 µM) |

Source: ChEMBL document CHEMBL1125540, “Antiviral and antitumor structure-activity relationship studies on tetracyclic eudistomines” (1992)
